# From ChEMBL document CHEMBL4196178, “Structure-Based Drug Design of Potent Pyrazole Derivatives against Rhinovirus Replication” (J Med Chem, 2018)
# Active and inactive are the calls of the source. No cut-off for these calls is given here.
# Experiments:
# [1] = Cytotoxicity against human HeLa Rh cells assessed as reduction in cell viability after 3 days by MTS assay; type: cell-based
# [2] = Selectivity index, ratio of CC50 for human HeLa Rh cells to EC50 for Rhinovirus B14 capsid infected in human HeLa Rh cells; type: toxicity, cell-based; settings: read-out: Ratio CC50/EC50
# In short: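 SI = CC₅₀/EC₅₀ for RV-B14 in HeLa Rh cells, both from the same 3-day 35 °C MTS CPE assay. CC₅₀ was obtained by light-microscope scoring of compound-treated uninfected cells, and EC₅₀ from MTS dose-response. Both values were derived by logarithmic interpolation and reported as median ± median absolute deviation.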
# CHO-K1 [3] = assay: Genotoxicity in CHOK1 cells assessed as increase in micronucleated cell rates at 1 to 100 uM after 3 hrs in presence of Sprague-Dawley rat S9 fraction and cytokinesis blocking agent cytochalasin B by Giemsa-staining based assay; type: toxicity, Cricetulus griseus; settings: chinese hamster, s9, 3 h
# In short: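 CHO-K1 cells were seeded at 100,000 cells/ml and pre-incubated 24 h. S9 mix from Aroclor 1254-treated male Sprague-Dawley rat liver (1% S9, 0.5 mM G6P, 0.4 mM NADP) was added at 10%, and compound (1–100 μM) was given in duplicate for 3 h at 37 °C. Controls were medium, 1% DMSO and benzo-a-pyrene 5 µg/ml. Cells then had 21 h in 3 µg/ml cytochalasin B and Giemsa staining. Micronuclei were counted in 1000 binucleated cells per well at doses with CI% decrease <55 ± 5%, and compared by χ² test.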
# rhinovirus B14 [4] = assay: Antiviral activity against Rhinovirus B14 infected in human HeLa Rh cells assessed as reduction in viral replication at 1 uM administered at the time of infection measured after 8 hrs post infection by RT-qPCR analysis; type: functional, organism-based
# In short: (§1)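 HeLa Rh cells adhered overnight, then given 1 µM compound 2 h before, at, or 2, 4 or 6 h after RV-B14 infection. Untreated infected cells served as controls. Cells lysed at 8 h post-infection, DNases heat-inactivated at 75 °C for 15 min. Intracellular viral RNA measured by SYBR one-step qRT-PCR against a gBlock standard series, reported as genome equivalents per sample.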
# rhinovirus B14 [5] = assay: Antiviral activity against Rhinovirus B14 infected in human HeLa Rh cells assessed as reduction in viral replication at 1 uM administered at >= 2 hrs post infection measured after 8 hrs post infection by RT-qPCR analysis; type: functional, organism-based; in short: as §1
# CHO-K1 [6] = assay: Genotoxicity in CHOK1 cells assessed as increase in micronucleated cell rates at 1 to 100 uM after 3 hrs in absence of Sprague-Dawley rat S9 fraction and presence of cytokinesis blocking agent cytochalasin B by Giemsa-staining based assay; type: toxicity, Cricetulus griseus; settings: chinese hamster, cho-k1, 3 h
# In short: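 CHO-K1 cells were seeded at 100,000 cells/ml and pre-incubated 24 h, then exposed in duplicate to compound (1–100 μM) for 3 h at 37 °C without S9. Controls were medium, 1% DMSO and mitomycin C 0.6 µg/ml. Cells then had 21 h in 3 µg/ml cytochalasin B, followed by methanol fixation and 10% Giemsa. Micronuclei were counted in 1000 binucleated cells per well, restricted to doses with CI% decrease <55 ± 5%, and compared by χ² test.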
# [7] = biological target: T1, VP1 capsid protein (Human rhinovirus sp.) (UniProt Q7T664); assay: Inhibition of Rhinovirus B14 capsid infected in human HeLa Rh cells assessed as reduction in viral replication at 1 uM administered 2 hrs before infection measured after 8 hrs post infection by RT-qPCR analysis; type: cell-based; in short: as §1
# T1 sequence (whole entry): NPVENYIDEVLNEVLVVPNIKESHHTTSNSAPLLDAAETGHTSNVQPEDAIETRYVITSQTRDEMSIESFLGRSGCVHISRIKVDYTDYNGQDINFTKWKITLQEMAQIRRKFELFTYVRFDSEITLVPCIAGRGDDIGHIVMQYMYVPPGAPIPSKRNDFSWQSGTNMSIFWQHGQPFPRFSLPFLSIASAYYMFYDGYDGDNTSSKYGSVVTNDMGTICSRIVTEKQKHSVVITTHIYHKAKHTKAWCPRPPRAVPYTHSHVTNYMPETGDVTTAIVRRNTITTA
# [8] = biological target: T1, VP1 capsid protein (Human rhinovirus sp.); assay: Inhibition of capsid of VP1 N105S mutant harboring Rhinovirus B14 assessed as reduction of virus induced cytopathic effect at 2 times EC50 concentration after 4th passage measured after 3 days by MTS assay
# [9] = biological target: T1, VP1 capsid protein (Human rhinovirus sp.); assay: Inhibition of Rhinovirus B14 capsid infected in human HeLa Rh cells assessed as number of wells with full cytopathic effect at EC50 concentration after 4th passage measured after 3 days by MTS assay relative to control; type: cell-based; design: scale not given: the % may be the effect or the level left
# In short: (§2)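 Confluent HeLa cells were infected with wild-type RV-B14 with compound present at 1x, 2x or 4x in vitro EC₅₀, n=4 wells. Supernatant was diluted 1:10 onto fresh HeLa cells with compound, for four passages. Value is percentage of wells with full CPE.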
# [10] = biological target: T1, VP1 capsid protein (Human rhinovirus sp.); assay: Inhibition of Rhinovirus B14 capsid infected in human HeLa Rh cells assessed as number of wells with full cytopathic effect at 4 times EC50 concentration after 1st passage measured after 3 days by MTS assay relative to control; type: cell-based; design: scale not given: the % may be the effect or the level left; in short: as §2
# [11] = biological target: T1, VP1 capsid protein (Human rhinovirus sp.); assay: Inhibition of Rhinovirus B14 capsid infected in human HeLa Rh cells assessed as number of wells with full cytopathic effect at EC50 concentration after 2nd passage measured after 3 days by MTS assay relative to control; type: cell-based; design: scale not given: the % may be the effect or the level left; in short: as §2
# [12] = biological target: T1, VP1 capsid protein (Human rhinovirus sp.); assay: Inhibition of Rhinovirus B14 capsid infected in human HeLa Rh cells assessed as number of wells with full cytopathic effect at 2 times EC50 concentration after 4th passage measured after 3 days by MTS assay relative to control; type: cell-based; design: scale not given: the % may be the effect or the level left; in short: as §2
# [13] = biological target: T1, VP1 capsid protein (Human rhinovirus sp.); assay: Inhibition of Rhinovirus B14 capsid infected in human HeLa Rh cells assessed as number of wells with full cytopathic effect at 4 times EC50 concentration after 4th passage measured after 3 days by MTS assay relative to control; type: cell-based; design: scale not given: the % may be the effect or the level left; in short: as §2
# [14] = biological target: T1, VP1 capsid protein (Human rhinovirus sp.); assay: Inhibition of Rhinovirus B14 capsid infected in human HeLa Rh cells assessed as number of wells with full cytopathic effect at 2 times EC50 concentration after 1st passage measured after 3 days by MTS assay relative to control; type: cell-based; design: scale not given: the % may be the effect or the level left; in short: as §2
# [15] = biological target: T1, VP1 capsid protein (Human rhinovirus sp.); assay: Inhibition of capsid of VP1 C199W mutant harboring Rhinovirus B14 assessed as reduction of virus induced cytopathic effect at 1 times EC50 concentration after 4th passage measured after 3 days by MTS assay
# [16] = biological target: T1, VP1 capsid protein (Human rhinovirus sp.); assay: Inhibition of Rhinovirus B14 capsid infected in human HeLa Rh cells assessed as number of wells with full cytopathic effect at 2 times EC50 concentration after 2nd passage measured after 3 days by MTS assay relative to control; type: cell-based; design: scale not given: the % may be the effect or the level left; in short: as §2
# [17] = biological target: T1, VP1 capsid protein (Human rhinovirus sp.); assay: Inhibition of Rhinovirus B14 capsid infected in human HeLa Rh cells assessed as number of wells with full cytopathic effect at EC50 concentration after 1st passage measured after 3 days by MTS assay relative to control; type: cell-based; design: scale not given: the % may be the effect or the level left; in short: as §2
# [18] = biological target: T1, VP1 capsid protein (Human rhinovirus sp.); assay: Inhibition of Rhinovirus B14 capsid infected in human HeLa Rh cells assessed as number of wells with full cytopathic effect at 2 times EC50 concentration after 3rd passage measured after 3 days by MTS assay relative to control; type: cell-based; design: scale not given: the % may be the effect or the level left; in short: as §2
# [19] = biological target: T1, VP1 capsid protein (Human rhinovirus sp.); assay: Inhibition of Rhinovirus B14 capsid infected in human HeLa Rh cells assessed as number of wells with full cytopathic effect at 4 times EC50 concentration after 3rd passage measured after 3 days by MTS assay relative to control; type: cell-based; design: scale not given: the % may be the effect or the level left; in short: as §2
# [20] = biological target: T1, VP1 capsid protein (Human rhinovirus sp.); assay: Inhibition of capsid of VP1 A150V mutant harboring Rhinovirus B14 assessed as reduction of virus induced cytopathic effect at 4 times EC50 concentration after 4th passage measured after 3 days by MTS assay
# rhinovirus B14 [21] = assay: Inhibition of Rhinovirus B14 capsid infected in human HeLa Rh cells assessed as number of wells with full cytopathic effect at 4 times EC50 concentration after 2nd passage measured after 3 days by MTS assay relative to control; type: functional; design: scale not given: the % may be the effect or the level left; in short: as §2
# [22] = biological target: T1, VP1 capsid protein (Human rhinovirus sp.); assay: Inhibition of Rhinovirus B14 capsid infected in human HeLa Rh cells assessed as number of wells with full cytopathic effect at EC50 concentration after 3rd passage measured after 3 days by MTS assay relative to control; type: cell-based; design: scale not given: the % may be the effect or the level left; in short: as §2
compound,measurement,setting,value
Cn1cc(-c2ccc(C[C@@H](O)c3ccc(-n4cccn4)cc3)c([N+](=O)[O-])c2)cn1,CC50 at 72 h,[1],> 342 µM
same,selectivity ratio,[2],> 136
Cn1cc(-c2ccc(C[C@H](O)c3ccc(-n4cccn4)cc3)c([N+](=O)[O-])c2)cn1,CC50 at 72 h,[1],> 342 µM
same,Activity,CHO-K1 [3],Non-Toxic
same,Activity,rhinovirus B14 [4],Active
same,Activity,rhinovirus B14 [5],inactive
same,selectivity ratio,[2],> 9770
same,Activity,CHO-K1 [6],Non-Toxic
same,inhibition,[7],Active
Cn1cc(-c2ccc(C[C@H](O)c3ccc(-n4cncn4)cc3)c([N+](=O)[O-])c2)cn1,CC50 at 72 h,[1],> 342 µM
same,Activity,CHO-K1 [3],Non-Toxic
same,Activity,rhinovirus B14 [4],Active
same,Activity,rhinovirus B14 [5],inactive
same,selectivity ratio,[2],> 5700
same,Activity,CHO-K1 [6],Non-Toxic
same,inhibition,[7],Active
Cn1cc(-c2ccc(C[C@@H](O)c3ccc(-n4cncn4)cc3)c([N+](=O)[O-])c2)cn1,CC50 at 72 h,[1],> 342 µM
O=[N+]([O-])c1cc(-c2cncs2)ccc1CC(O)c1ccc(-n2cncn2)cc1 (racemic),CC50 at 72 h,[1],44 µM
same,selectivity ratio,[2],110
COC(=O)c1ccc(CC(O)c2ccc(-c3ccncc3)cc2)c([N+](=O)[O-])c1 (racemic),CC50 at 72 h,[1],> 264 µM
same,selectivity ratio,[2],> 41
Cn1nc(C(F)(F)F)cc1-c1ccc(CC(O)c2ccc(-n3cncn3)cc2)c([N+](=O)[O-])c1 (racemic),CC50 at 72 h,[1],21 µM
Cn1nc(C(F)(F)F)cc1-c1ccc(CC(O)c2ccc(-n3cccn3)cc2)c([N+](=O)[O-])c1 (racemic),CC50 at 72 h,[1],14 µM
same,selectivity ratio,[2],29
O=[N+]([O-])c1cc(-c2ccco2)ccc1CC(O)c1ccc(-c2ccncc2)cc1 (racemic),CC50 at 72 h,[1],> 86 µM
same,selectivity ratio,[2],> 72
O=[N+]([O-])c1cc(Cl)ccc1CC(O)c1ccc(-n2cccn2)cc1 (racemic),CC50 at 72 h,[1],> 100 µM
same,selectivity ratio,[2],> 781
Cc1noc(C)c1-c1ccc(CC(O)c2ccc(-n3cncn3)cc2)c([N+](=O)[O-])c1 (racemic),CC50 at 72 h,[1],> 256 µM
O=[N+]([O-])c1cc(Br)ccc1CC(O)c1ccc(-n2cncn2)cc1 (racemic),CC50 at 72 h,[1],39 µM
same,selectivity ratio,[2],156
O=[N+]([O-])c1cc(Br)ccc1CC(O)c1ccc(-c2ccncc2)cc1 (racemic),CC50 at 72 h,[1],> 250 µM
same,selectivity ratio,[2],> 424
O=[N+]([O-])c1cc(-c2cccs2)ccc1CC(O)c1ccc(-c2ccncc2)cc1 (racemic),CC50 at 72 h,[1],> 248 µM
same,selectivity ratio,[2],> 191
Cn1nc(C(F)(F)F)cc1-c1ccc(CC(O)c2ccc(-c3ccncc3)cc2)c([N+](=O)[O-])c1 (racemic),CC50 at 72 h,[1],> 100 µM
same,selectivity ratio,[2],> 100
O=[N+]([O-])c1cc(Br)ccc1CC(O)c1ccc(-n2cccn2)cc1 (racemic),CC50 at 72 h,[1],22.5 µM
same,selectivity ratio,[2],90
Cn1cc(-c2ccc(CC(O)c3ccc(-n4cncn4)cc3)c([N+](=O)[O-])c2)cn1 (racemic),inhibition,[8],Active
same,CC50 at 72 h,[1],256 to 699 µM
same,Activity,[9],100%
same,Activity,[10],0%
same,Activity,[11],50%
same,Activity,rhinovirus B14 [4],Active
same,Activity,[12],50%
same,Activity,rhinovirus B14 [5],inactive
same,Activity,[13],0%
same,Activity,[14],0%
same,inhibition,[15],Active
same,Activity,[16],0%
same,selectivity ratio,[2],1420 to 3880
same,Activity,[17],0%
same,Activity,[18],25%
same,inhibition,[7],Active
same,Activity,[19],0%
same,inhibition,[20],inactive
same,Activity,rhinovirus B14 [21],0%
same,Activity,[22],75%
O=[N+]([O-])c1cc(F)ccc1CC(O)c1ccc(-n2cccn2)cc1 (racemic),CC50 at 72 h,[1],> 100 µM
same,selectivity ratio,[2],> 12
Cc1noc(C)c1-c1ccc(CC(O)c2ccc(-n3cccn3)cc2)c([N+](=O)[O-])c1 (racemic),CC50 at 72 h,[1],14 µM
Cc1cc(CCCOc2c(C)cc(-c3noc(C(F)(F)F)n3)cc2C)on1 [PLECONARIL],CC50 at 72 h,[1],> 131 µM
same,Activity,[9],100%
same,Activity,[10],0%
same,Activity,[11],100%
same,Activity,rhinovirus B14 [4],Active
same,Activity,[12],100%
same,Activity,rhinovirus B14 [5],inactive
same,Activity,[13],25%
same,Activity,[14],0%
same,Activity,[16],0%
same,selectivity ratio,[2],> 4040
same,Activity,[17],0%
same,Activity,[18],100%
same,inhibition,[7],Active
same,Activity,[19],25%
same,Activity,rhinovirus B14 [21],0%
same,Activity,[22],100%
